Results taken from ChEMBL document CHEMBL4014315 (J Med Chem, 2017).
pEC50, pIC50, pKi: −log10 of the molar value. The source made the active and inactive calls. The rule behind the calls is not given here.

Assays:
[1] = molecular target: T1, Broad substrate specificity ATP-binding cassette transporter ABCG2 (Homo sapiens, UniProt Q9UNQ0); experiment: Competitive inhibition of recombinant human GFP-fused ABCG2 expressed in MDCK2 cells up to 5620 nM preincubated for 30 mins followed by varying levels of Hoechst 33342 addition measured immediately at 60 sec time interval for 120 mins by Hanes-Woolf plot analysis; format: cell-based; settings: 2 h
T1 sequence (Q9UNQ0 whole entry): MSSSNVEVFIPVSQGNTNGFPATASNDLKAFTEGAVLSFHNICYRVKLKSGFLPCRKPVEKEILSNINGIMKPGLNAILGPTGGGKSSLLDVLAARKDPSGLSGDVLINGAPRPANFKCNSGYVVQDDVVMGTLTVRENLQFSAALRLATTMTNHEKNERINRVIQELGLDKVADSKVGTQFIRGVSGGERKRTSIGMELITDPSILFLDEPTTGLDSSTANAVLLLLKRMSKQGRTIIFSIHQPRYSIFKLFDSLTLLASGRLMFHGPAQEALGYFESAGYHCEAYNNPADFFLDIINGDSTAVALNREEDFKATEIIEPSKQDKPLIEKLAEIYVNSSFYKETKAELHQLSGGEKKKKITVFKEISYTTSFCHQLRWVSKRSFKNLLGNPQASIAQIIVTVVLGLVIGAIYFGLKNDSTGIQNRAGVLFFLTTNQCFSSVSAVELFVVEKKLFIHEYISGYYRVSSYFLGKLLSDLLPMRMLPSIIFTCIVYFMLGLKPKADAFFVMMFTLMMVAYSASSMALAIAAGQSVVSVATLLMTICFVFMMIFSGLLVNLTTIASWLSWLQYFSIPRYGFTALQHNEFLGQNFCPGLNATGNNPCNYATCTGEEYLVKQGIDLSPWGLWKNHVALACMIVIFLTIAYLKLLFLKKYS
In short: (§1)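 Kinetics were run with Hoechst 33342 as the fluorescent ABCG2 substrate at varying levels, combined with several modulator concentrations. Data were analysed by double-reciprocal Lineweaver-Burk, half-reciprocal Hanes-Woolf and Cornish-Bowden direct linear plots. Changes in Vmax and KM with modulator concentration defined the mode: competitive, non-competitive or mixed type.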

[2] = molecular target: ATP-dependent translocase ABCB1 (Homo sapiens, UniProt P08183); experiment: Inhibition of ABCB1 in human A2780adr cells assessed as reduction in calcein AM levels preincubated for 30 mins followed by calcein AM addition measured immediately at 60 sec time interval for 60 mins by fluorescence assay; format: cell-based
In short: (§2)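 Calcein AM assay in A2780adr cells (ABCB1 overexpressing) and H69AR cells (ABCC1 overexpressing). Compounds were screened at 10 µM, with inhibition relative to cyclosporine A as the total-inhibition control.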

ABCB1 = ABCB1 (Homo sapiens, UniProt P08183); experiment: Inhibition of ABCB1 in human A2780adr cells assessed as reduction in calcein AM levels at 10 uM preincubated for 30 mins followed by calcein AM addition measured immediately at 60 sec time interval for 60 mins by fluorescence assay relative to Cyclosporine A; format: cell-based; settings: probe calcein AM; in short: as §2
[3] = molecular target: T1, Broad substrate specificity ATP-binding cassette transporter ABCG2; experiment: Competitive inhibition of recombinant human GFP-fused ABCG2 expressed in MDCK2 cells up to 5620 nM preincubated for 30 mins followed by varying levels of Hoechst 33342 addition measured immediately at 60 sec time interval for 120 mins by Lineweaver-Burk plot analysis; format: cell-based; settings: 2 h; in short: as §1
[4] = molecular target: T1, Broad substrate specificity ATP-binding cassette transporter ABCG2; experiment: Inhibition of recombinant human GFP-fused ABCG2 expressed in MDCK2 cells assessed as reduction in Hoechst 33342 efflux preincubated for 30 mins followed by Hoechst 33342 addition measured immediately at 60 sec time interval for 120 mins by fluorescence assay; format: cell-based
In short: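 Hoechst 33342 accumulation assay: the dye is an ABCG2 substrate whose fluorescence rises when bound to DNA or embedded in membrane. Intracellular accumulation serves as the read-out of transporter inhibition.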

[5] = molecular target: T1, Broad substrate specificity ATP-binding cassette transporter ABCG2; experiment: Competitive inhibition of recombinant human GFP-fused ABCG2 expressed in MDCK2 cells up to 1000 nM preincubated for 30 mins followed by varying levels of Hoechst 33342 addition measured immediately at 60 sec time interval for 120 mins by Cornish-Bowden plot analysis; format: cell-based; settings: 2 h; in short: as §1
[6] = molecular target: T1, Broad substrate specificity ATP-binding cassette transporter ABCG2; experiment: Activation of ABCG2 (unknown origin) ATPase activity expressed in baculovirus infected high five cell membranes by ascorbic acid/ammonia molybdate reaction-based colorimetric analysis; settings: read-out: EC50
In short: (§3)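 Colorimetric ATPase assay of ABCG2 membranes; activity expressed relative to control. Where data were biphasic, a combined increasing plus decreasing logistic equation with the Hill coefficient fixed at one was fitted, giving an activating and an inactivating K.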

ABCG2 [7] = molecular target: T2, ABCG2 (Homo sapiens, UniProt Q9UNQ0); experiment: Activation of ABCG2 (unknown origin) ATPase activity expressed in baculovirus infected high five cell membranes assessed as protein Vmax by ascorbic acid/ammonia molybdate reaction-based colorimetric analysis relative to basal control; settings: read-out: Vmax; in short: as §3
T2 sequence (Q9UNQ0 whole entry): T1 sequence (Q9UNQ0 whole entry)

ABCG2 [8] = molecular target: T2, ABCG2; experiment: Inhibition of recombinant human GFP-fused ABCG2 expressed in MDCK2 cells assessed as reduction in Hoechst 33342 efflux at […] preincubated for 30 mins followed by Hoechst 33342 addition measured immediately at 60 sec time interval for 120 mins by fluorescence assay relative to Ko143; format: cell-based; settings: MDCK2 cells expressing recombinant GFP-fused human ABCG2, probe Hoechst 33342, read-out: Imax
ABCC1 = ABCC1 (Homo sapiens, UniProt P33527); experiment: Inhibition of ABCC1 in human H69AR cells assessed as reduction in calcein AM levels at 10 uM preincubated for 30 mins followed by calcein AM addition measured immediately at 60 sec time interval for 60 mins by fluorescence assay relative to Cyclosporine A; format: cell-based; settings: probe calcein AM; in short: as §2
MDCK-II [9] = experiment: Cytotoxicity against ABCG2 over-expressing MDCK2 cells assessed as effect on cell proliferation at low concentration after 72 hrs in absence of DMSO and presence of 1% methanol by MTT assay; format: ADME, cell-based, Canis lupus familiaris; settings: dog
In short: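 Modified MTT viability assay in ABCG2-overexpressing MDCK II cells, run without DMSO and with a constant 1% methanol.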

[10] = molecular target: T1, Broad substrate specificity ATP-binding cassette transporter ABCG2; experiment: Inhibition of human GFP-fused ABCG2 expressed in MDCK2 cells assessed as potentiation of SN-38 induced cytotoxicity by measuring cell viability at 1 uM after 72 hrs by MTT assay; format: cell-based
In short: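 Reversal MTT assay in ABCG2-overexpressing MDCK II cells: SN-38 dilutions were combined with different modulator concentrations. Parental MDCK II cells defined total inhibition, and overexpressing cells without modulator defined no inhibition. GI50 values were plotted against log modulator concentration to derive IC50.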

[11] = Therapeutic index, ratio of GI50 for ABCG2 over-expressing MDCK2 cells to IC50 for recombinant human GFP-fused ABCG2 expressed in MDCK2 cells; format: cell-based
MDCK-II [12] = experiment: Potentiation of SN-38 induced cytotoxicity against MDCK2 cells at 0.01 to 5 uM after 72 hrs by MTT assay; format: functional, cell-based; settings: Canis lupus familiaris
In short: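 Parental MDCK II cells were given SN-38 dilutions combined with different modulator concentrations, with viability read by MTT.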

[13] = Cytotoxicity against ABCG2 over-expressing MDCK2 cells assessed as cell growth inhibition after 72 hrs by MTT assay; format: ADME, cell-based, Canis lupus familiaris, MDCK-II; settings: dog
[14] = Cytotoxicity against MDCK2 cells assessed as cell growth inhibition after 72 hrs by MTT assay; format: cell-based, Canis lupus familiaris, MDCK-II; settings: dog
[15] = molecular target: T1, Broad substrate specificity ATP-binding cassette transporter ABCG2; experiment: Non-competitive inhibition of recombinant human GFP-fused ABCG2 expressed in MDCK2 cells up to 100 nM preincubated for 30 mins followed by varying levels of Hoechst 33342 addition measured immediately at 60 sec time interval for 120 mins by Cornish-Bowden plot analysis; format: cell-based; settings: 2 h; in short: as §1
[16] = molecular target: T1, Broad substrate specificity ATP-binding cassette transporter ABCG2; experiment: Non-competitive inhibition of recombinant human GFP-fused ABCG2 expressed in MDCK2 cells up to 100 nM preincubated for 30 mins followed by varying levels of Hoechst 33342 addition measured immediately at 60 sec time interval for 120 mins by Lineweaver-Burk plot analysis; format: cell-based; settings: 2 h; in short: as §1
[17] = molecular target: T1, Broad substrate specificity ATP-binding cassette transporter ABCG2; experiment: Non-competitive inhibition of recombinant human GFP-fused ABCG2 expressed in MDCK2 cells up to 100 nM preincubated for 30 mins followed by varying levels of Hoechst 33342 addition measured immediately at 60 sec time interval for 120 mins by Hanes-Woolf plot analysis; format: cell-based; settings: 2 h; in short: as §1
[18] = molecular target: T1, Broad substrate specificity ATP-binding cassette transporter ABCG2; experiment: Ratio of IC50 for inhibition of human GFP-fused ABCG2 expressed in MDCK2 cells to EC50 for inhibition of human GFP-fused ABCG2 expressed in MDCK2 cells assessed as potentiation of SN-38 induced cytotoxicity by measuring cell viability; format: cell-based
[19] = molecular target: T1, Broad substrate specificity ATP-binding cassette transporter ABCG2; experiment: Inhibition of ABCG2 (unknown origin) ATPase activity expressed in baculovirus infected high five cell membranes by ascorbic acid/ammonia molybdate reaction-based colorimetric analysis; in short: as §3
ABCG2 [20] = molecular target: T2, ABCG2; experiment: Activation of ABCG2 (unknown origin) ATPase activity expressed in baculovirus infected high five cell membranes assessed as protein Vmax at 35 uM by ascorbic acid/ammonia molybdate reaction-based colorimetric analysis relative to basal control; settings: read-out: Vmax; in short: as §3
[21] = molecular target: T1, Broad substrate specificity ATP-binding cassette transporter ABCG2; experiment: Mixed type inhibition of recombinant human GFP-fused ABCG2 expressed in MDCK2 cells preincubated for 30 mins followed by varying levels of Hoechst 33342 addition measured immediately at 60 sec time interval for 120 mins by Cornish-Bowden plot analysis; format: cell-based; settings: 2 h; in short: as §1
ABCG2 [22] = molecular target: T2, ABCG2; experiment: Activation of ABCG2 (unknown origin) ATPase activity expressed in baculovirus infected high five cell membranes assessed as protein Vmax at 0.5 uM by ascorbic acid/ammonia molybdate reaction-based colorimetric analysis relative to basal control; settings: read-out: Vmax; in short: as §3

Sequence of ABCC1 (P33527 whole entry): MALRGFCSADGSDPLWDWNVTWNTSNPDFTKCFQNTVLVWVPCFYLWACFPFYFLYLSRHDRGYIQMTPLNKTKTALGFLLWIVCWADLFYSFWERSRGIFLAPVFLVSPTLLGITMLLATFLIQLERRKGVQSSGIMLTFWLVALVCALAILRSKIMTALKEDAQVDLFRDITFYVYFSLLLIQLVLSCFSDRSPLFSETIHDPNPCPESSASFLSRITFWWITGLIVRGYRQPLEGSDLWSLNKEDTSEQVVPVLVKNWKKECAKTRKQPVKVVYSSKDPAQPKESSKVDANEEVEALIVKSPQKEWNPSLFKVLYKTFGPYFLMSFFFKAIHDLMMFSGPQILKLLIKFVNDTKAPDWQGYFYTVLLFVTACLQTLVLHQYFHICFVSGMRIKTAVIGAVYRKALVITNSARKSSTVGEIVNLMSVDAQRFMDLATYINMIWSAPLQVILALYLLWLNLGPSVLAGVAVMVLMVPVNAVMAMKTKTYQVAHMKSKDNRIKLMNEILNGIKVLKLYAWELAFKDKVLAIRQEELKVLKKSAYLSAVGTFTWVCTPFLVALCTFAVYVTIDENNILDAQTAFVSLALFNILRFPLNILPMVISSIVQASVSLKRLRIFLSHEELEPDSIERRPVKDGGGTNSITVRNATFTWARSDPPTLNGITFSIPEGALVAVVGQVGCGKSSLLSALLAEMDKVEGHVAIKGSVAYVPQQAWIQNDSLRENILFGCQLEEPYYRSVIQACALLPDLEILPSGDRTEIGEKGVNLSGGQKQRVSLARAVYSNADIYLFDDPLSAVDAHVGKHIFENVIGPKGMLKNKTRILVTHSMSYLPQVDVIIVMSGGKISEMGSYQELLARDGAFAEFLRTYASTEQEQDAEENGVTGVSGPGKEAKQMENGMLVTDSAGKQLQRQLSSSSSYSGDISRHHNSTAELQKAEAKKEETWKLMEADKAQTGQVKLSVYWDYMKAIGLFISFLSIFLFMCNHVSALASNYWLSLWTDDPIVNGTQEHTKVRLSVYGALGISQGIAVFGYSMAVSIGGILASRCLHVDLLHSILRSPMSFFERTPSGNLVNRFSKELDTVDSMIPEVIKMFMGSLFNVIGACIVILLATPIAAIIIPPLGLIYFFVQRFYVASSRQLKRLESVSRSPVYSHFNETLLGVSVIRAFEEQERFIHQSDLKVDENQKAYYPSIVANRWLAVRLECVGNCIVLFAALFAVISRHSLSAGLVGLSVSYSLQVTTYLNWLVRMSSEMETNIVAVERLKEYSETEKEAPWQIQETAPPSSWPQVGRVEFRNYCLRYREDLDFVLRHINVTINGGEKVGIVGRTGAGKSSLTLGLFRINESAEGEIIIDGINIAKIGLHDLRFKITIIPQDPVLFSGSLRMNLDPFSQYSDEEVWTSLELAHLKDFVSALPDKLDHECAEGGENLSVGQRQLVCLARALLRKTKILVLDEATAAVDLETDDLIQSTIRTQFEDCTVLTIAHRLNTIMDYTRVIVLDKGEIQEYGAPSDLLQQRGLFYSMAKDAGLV
Sequence of ATP-dependent translocase ABCB1 (P08183 whole entry): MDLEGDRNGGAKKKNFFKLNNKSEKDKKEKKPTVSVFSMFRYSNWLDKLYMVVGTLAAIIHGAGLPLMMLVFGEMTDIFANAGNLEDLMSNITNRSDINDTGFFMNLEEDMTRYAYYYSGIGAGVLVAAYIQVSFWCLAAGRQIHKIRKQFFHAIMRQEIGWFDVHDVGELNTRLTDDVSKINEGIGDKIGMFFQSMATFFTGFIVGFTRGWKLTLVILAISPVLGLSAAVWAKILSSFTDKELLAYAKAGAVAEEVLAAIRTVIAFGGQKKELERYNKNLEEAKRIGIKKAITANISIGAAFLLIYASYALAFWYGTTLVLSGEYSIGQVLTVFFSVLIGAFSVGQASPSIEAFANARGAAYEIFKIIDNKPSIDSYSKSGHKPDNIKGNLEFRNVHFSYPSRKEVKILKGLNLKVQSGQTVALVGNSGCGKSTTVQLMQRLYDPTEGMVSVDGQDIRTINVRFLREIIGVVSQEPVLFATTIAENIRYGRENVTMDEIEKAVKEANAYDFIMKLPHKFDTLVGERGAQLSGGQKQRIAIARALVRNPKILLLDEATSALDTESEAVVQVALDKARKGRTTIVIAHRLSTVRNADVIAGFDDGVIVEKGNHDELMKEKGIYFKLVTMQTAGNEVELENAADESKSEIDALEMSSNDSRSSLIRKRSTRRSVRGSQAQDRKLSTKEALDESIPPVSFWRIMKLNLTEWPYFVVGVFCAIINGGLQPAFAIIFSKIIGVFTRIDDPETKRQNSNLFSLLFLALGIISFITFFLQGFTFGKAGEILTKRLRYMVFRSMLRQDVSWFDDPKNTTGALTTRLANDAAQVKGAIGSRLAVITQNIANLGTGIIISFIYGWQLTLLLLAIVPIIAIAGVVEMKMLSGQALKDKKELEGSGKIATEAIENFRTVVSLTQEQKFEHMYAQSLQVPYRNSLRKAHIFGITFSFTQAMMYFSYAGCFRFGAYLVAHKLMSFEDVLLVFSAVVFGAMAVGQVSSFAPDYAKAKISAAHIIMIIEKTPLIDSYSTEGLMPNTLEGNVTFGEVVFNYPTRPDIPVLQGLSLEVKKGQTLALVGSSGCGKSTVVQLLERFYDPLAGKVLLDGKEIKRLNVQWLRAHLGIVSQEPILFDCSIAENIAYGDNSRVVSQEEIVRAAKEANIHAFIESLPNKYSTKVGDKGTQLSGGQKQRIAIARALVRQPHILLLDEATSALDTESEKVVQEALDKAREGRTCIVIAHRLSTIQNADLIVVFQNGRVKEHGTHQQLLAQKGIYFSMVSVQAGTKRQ
Sequence of ABCB1 (P08183 whole entry, the tested form may be a part): as the sequence (P08183 whole entry) above

SMILES | pIC50 [4] | pEC50 [6] | Emax (ABCG2 [7]) [%] | Emax at 2 h (ABCG2 [8]) [%] | Activity (MDCK-II [9]) | inhibition (INH) [10] | TI [11] | Activity (MDCK-II [12]) | GI50 at 72 h [13] [µM] | GI50 at 72 h [14] [µM] | other results
COc1cccc(Nc2nc(-c3ccncc3)nc3ccccc23)c1 | 6.25 | 7.38 | 132 | 80 to 110 |  |  |  |  |  |  | inhibition (INH) [1]: Active; pIC50 [2]: 5.27; inhibition at 1 h, 10 µM (ABCB1): > 25%; inhibition (INH) [3]: Active; inhibition (INH) [5]: Active
COc1ccc(Nc2nc(-c3ccncc3)nc3ccccc23)cc1 | 6.13 | 7.15 | 137 | 80 to 110 |  |  |  |  |  |  | inhibition at 1 h, 10 µM (ABCC1): 25%
N#Cc1cccc(Nc2nc(-c3cccnc3)nc3ccccc23)c1 | 6.97 | 6.46 | 151 | 80 to 110 | Non-Toxic | Active | 697 | inactive | 75.3 | 90.7 | 
O=[N+]([O-])c1ccc(Nc2nc(-c3cccnc3)nc3ccccc23)cc1 | 7.19 | 8.05 | 164 | 80 to 110 | Non-Toxic | Active |  | inactive | 73.3 | 74.1 | inhibition (INH) [15]: Active; inhibition (INH) [16]: Active; inhibition (INH) [17]: Active; Ratio IC50/EC50 [18]: 3
Cc1cc(Nc2ccc(O)c([N+](=O)[O-])c2)nc(-c2ccccc2)n1 | 7.01 | 5.74 | 154 | 80 to 110 | Non-Toxic | Active | 496 | inactive | 49 | 57.5 | inhibition at 1 h, 10 µM (ABCC1): 25%
FC(F)(F)c1ccc(Nc2nc(-c3ccncc3)nc3ccccc23)cc1 | 6.31 |  | 152 | 80 to 110 |  |  | 240 |  | 117 | 166 | pKi [19]: 4.57
FC(F)(F)c1cccc(Nc2nc(-c3ccncc3)nc3ccccc23)c1 | 6.67 |  |  | 80 to 110 |  |  | 58.3 |  | 12.6 | 12.3 | Emax at 35 µM (ABCG2 [20]): 25%; pKi [19]: 4.55; inhibition (INH) [21]: Active; Emax at 0.5 µM (ABCG2 [22]): 155%
